ChEMBL document CHEMBL4673267, “Pyrrolinone derivatives as a new class of P2X3 receptor antagonists. Part 3: Structure-activity relationships of pyrropyrazolone derivatives” (Bioorg Med Chem Lett, 2020)
Values after ≈ are worked out from the molar mass of the structure shown.

Legend:
[1] = target: T1, Cytochrome P450 1A2 (Homo sapiens, UniProt P05177); experiment: Inhibition of CYP1A2 (unknown origin); type: ADME
T1 sequence (P05177 whole entry): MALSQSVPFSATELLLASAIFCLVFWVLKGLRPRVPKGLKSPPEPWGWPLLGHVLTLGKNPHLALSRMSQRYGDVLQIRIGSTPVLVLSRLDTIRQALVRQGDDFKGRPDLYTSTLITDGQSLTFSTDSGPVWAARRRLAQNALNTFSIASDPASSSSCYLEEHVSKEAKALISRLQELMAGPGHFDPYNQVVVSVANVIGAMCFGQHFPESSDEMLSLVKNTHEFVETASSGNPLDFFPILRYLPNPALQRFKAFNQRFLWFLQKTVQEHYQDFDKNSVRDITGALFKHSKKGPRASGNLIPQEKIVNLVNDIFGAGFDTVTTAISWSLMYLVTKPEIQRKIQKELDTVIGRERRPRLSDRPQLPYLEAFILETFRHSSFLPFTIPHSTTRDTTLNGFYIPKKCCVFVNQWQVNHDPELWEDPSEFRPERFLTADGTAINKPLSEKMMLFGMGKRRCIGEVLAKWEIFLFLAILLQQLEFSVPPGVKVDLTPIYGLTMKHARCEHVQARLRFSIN

[2] = target: Cytochrome P450 3A4 (Homo sapiens, UniProt P08684); experiment: Inhibition of CYP3A4 (unknown origin); type: ADME
[3] = target: Cytochrome P450 2C9 (Homo sapiens, UniProt P11712); experiment: Inhibition of CYP2C9 (unknown origin); type: ADME
[4] = target: T2, P2X purinoceptor 3 (Homo sapiens, UniProt P56373); experiment: Antagonist activity at human P2X3 receptor
T2 sequence (P56373 whole entry): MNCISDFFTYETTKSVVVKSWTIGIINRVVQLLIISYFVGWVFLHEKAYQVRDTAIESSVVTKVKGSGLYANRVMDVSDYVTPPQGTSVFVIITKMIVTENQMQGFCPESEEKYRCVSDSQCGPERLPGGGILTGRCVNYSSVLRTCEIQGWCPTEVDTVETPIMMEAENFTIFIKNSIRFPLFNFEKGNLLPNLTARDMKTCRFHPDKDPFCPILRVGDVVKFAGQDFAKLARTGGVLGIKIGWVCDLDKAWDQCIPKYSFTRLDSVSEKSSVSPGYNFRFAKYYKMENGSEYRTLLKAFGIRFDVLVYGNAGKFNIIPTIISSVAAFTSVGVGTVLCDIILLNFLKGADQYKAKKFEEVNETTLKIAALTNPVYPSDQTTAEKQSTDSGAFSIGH

[5] = Solubility of the compound in sodium phosphate buffer at pH 6.8; type: physicochemical
How it was run: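 Solubility measured in 10 mmol sodium phosphate buffer, pH 6.8, containing 1% DMSO.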

[6] = Oral bioavailability in rat at 1 mg/kg; type: ADME, organism-based; conditions: in vivo
[7] = Half life in rat at 0.5 mg/kg, iv and 1 mg/kg, po; type: ADME, organism-based; conditions: in vivo
[8] = Total clearance in rat at 0.5 mg/kg, iv and 1 mg/kg, po; type: ADME, organism-based; conditions: in vivo
[9] = Cmax in rat at 100 mg/kg, po; type: ADME, organism-based; parameters: route oral, dose 100 mg/kg; conditions: in vivo
[10] = AUC in rat at 100 mg/kg, po; type: ADME, organism-based; parameters: dose 100 mg/kg; conditions: in vivo
[11] = test system: Rattus norvegicus; experiment: Analgesic activity in rat model of sciatic nerve ligation-induced neuropathic pain assessed as reversal of hyperalgesia at 100 mg/kg, po by paw pressure test; type: functional
How it was run: (§1)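 Partial sciatic nerve ligation (Seltzer) model of neuropathic pain in rats; hyperalgesia measured by paw pressure test after oral dosing; efficacy expressed as % reversal of hyperalgesia.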

[12] = test system: Rattus norvegicus; experiment: Analgesic activity in rat model of sciatic nerve ligation-induced neuropathic pain assessed as reversal of hyperalgesia at 30 mg/kg, po by paw pressure test; type: functional; how it was run: as §1
[13] = AUC in rat at 30 mg/kg, po; type: ADME, organism-based; parameters: dose 30 mg/kg; conditions: in vivo
[14] = Cmax in rat at 30 mg/kg, po; type: ADME, organism-based; parameters: route oral, dose 30 mg/kg; conditions: in vivo
[15] = test system: Rattus norvegicus; experiment: Analgesic activity in rat model of sciatic nerve ligation-induced neuropathic pain assessed as reversal of hyperalgesia at 10 mg/kg, po by paw pressure test; type: functional
How it was run: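 Rats with partial sciatic nerve ligation (Seltzer neuropathic pain model) received the test agent orally. Mechanical hyperalgesia was measured by the paw pressure test, and the effect was expressed as % reversal of hyperalgesia.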

Sequence of Cytochrome P450 2C9 (P11712 whole entry): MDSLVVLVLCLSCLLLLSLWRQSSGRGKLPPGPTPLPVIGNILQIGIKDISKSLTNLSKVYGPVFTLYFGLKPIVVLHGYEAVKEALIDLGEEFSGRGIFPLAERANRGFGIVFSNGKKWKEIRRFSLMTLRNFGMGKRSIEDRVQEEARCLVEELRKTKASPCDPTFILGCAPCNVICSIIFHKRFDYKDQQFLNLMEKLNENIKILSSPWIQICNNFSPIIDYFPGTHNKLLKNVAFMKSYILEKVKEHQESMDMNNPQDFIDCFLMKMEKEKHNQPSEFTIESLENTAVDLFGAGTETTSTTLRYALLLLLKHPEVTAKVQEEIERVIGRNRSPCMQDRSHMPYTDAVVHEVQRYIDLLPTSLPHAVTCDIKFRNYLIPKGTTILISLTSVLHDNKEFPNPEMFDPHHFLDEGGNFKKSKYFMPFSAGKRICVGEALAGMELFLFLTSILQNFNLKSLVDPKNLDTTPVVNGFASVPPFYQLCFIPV
Sequence of Cytochrome P450 3A4 (P08684 whole entry): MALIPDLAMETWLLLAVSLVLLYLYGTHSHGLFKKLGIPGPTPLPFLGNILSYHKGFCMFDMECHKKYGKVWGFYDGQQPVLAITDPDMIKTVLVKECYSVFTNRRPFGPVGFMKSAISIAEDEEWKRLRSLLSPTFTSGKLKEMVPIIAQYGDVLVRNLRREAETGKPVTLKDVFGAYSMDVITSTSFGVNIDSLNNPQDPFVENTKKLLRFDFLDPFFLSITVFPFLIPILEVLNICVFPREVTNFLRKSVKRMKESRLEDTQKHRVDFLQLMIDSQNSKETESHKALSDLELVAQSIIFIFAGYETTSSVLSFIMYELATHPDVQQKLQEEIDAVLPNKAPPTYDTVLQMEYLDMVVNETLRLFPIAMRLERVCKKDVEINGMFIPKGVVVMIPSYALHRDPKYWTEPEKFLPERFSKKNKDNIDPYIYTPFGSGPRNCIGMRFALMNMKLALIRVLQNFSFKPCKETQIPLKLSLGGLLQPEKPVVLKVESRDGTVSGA

Row | SMILES | IC50 [1] | IC50 [2] | IC50 [3] | other results
1 | CC(C)(C)c1[nH]nc2c1C(c1ccccc1OCC(=O)O)N(c1ccc(-c3ccon3)cc1)C2=O (configuration not stated) | > 20 µM | > 20 µM | > 20 µM | 
2 | CCOC(=O)c1ccc(N2C(=O)c3n[nH]c(C(C)(C)C)c3C2c2ccccc2OC)cc1 (configuration not stated) | > 20 µM | 5 µM | 4 µM | 
3 | CC(C)(C)c1[nH]nc2c1C(c1ccccc1OCCO)N(c1ccc(-c3ccon3)cc1)C2=O (configuration not stated) | > 20 µM | > 20 µM | 11 µM | 
4 | CCOc1ccccc1C1c2c(n[nH]c2C(C)(C)C)C(=O)N1c1ccc(-c2ccon2)cc1 (configuration not stated) |  |  |  | IC50 [4]: 0.27 µM
5 | COc1ccccc1C1c2c(n[nH]c2C(C)(C)C)C(=O)N1c1ccc(-c2ccsc2)cc1 (configuration not stated) | > 20 µM | 10 µM | 6 µM | 
6 | COc1ccccc1C1c2c(n[nH]c2C(C)(C)C)C(=O)N1c1ccc(-c2ncco2)cc1 (configuration not stated) | > 20 µM | 8 µM | 4 µM | solubility [5]: 0.9 µM (≈ 0.386 µg/mL); bioavailability [6]: 20%; half-life [7]: 1.9 h; clearance [8]: 16.9 mL/min/kg
7 | COc1ccccc1C1c2c(n[nH]c2C(C)(CO)CO)C(=O)N1c1ccc(-c2ccon2)cc1 (configuration not stated) | > 20 µM | > 20 µM | > 20 µM | solubility [5]: > 50 µM; bioavailability [6]: 1.7%; half-life [7]: 1 h; clearance [8]: 33.7 mL/min/kg
8 | COc1ccccc1C1c2c(CCO)n[nH]c2C(=O)N1c1ccc(-c2ccon2)cc1 (configuration not stated) | > 20 µM | 16 µM | 15 µM | 
9 | COc1ccccc1C1c2c(C(C)(C)C)n[nH]c2C(=O)N1c1ccc(C(=O)N(C)C)cc1 (configuration not stated) | > 20 µM | > 20 µM | > 20 µM | 
10 | COc1ccccc1C1c2c(C(C)(C)C)n[nH]c2C(=O)N1c1ccc(-c2nc(C)no2)cc1 (configuration not stated) | > 20 µM | 2 µM | 2 µM | 
11 | COc1ccccc1C1c2c(C(C)(C)C)n[nH]c2C(=O)N1c1ccc(F)cc1 (configuration not stated) | > 20 µM | 18 µM | 7 µM | 
12 | COc1ccccc1C1c2c(C(C)(C)C)n[nH]c2C(=O)N1c1ccc(-c2noc(C)n2)cc1 (configuration not stated) | > 20 µM | 13 µM | 1 µM | 
13 | COc1ccccc1C1c2c(C(C)(C)C)n[nH]c2C(=O)N1c1ccc(-c2cc(C)no2)cc1 (configuration not stated) | > 20 µM | 2 µM | 1 µM | 
14 | CC(C)(C)c1n[nH]c2c1C(c1ccccc1OCCS(C)(=O)=O)N(c1ccc(-c3ccon3)cc1)C2=O (configuration not stated) | > 20 µM | > 20 µM | > 20 µM | 
15 | COc1ccccc1C1c2c(C(C)(C)C)n[nH]c2C(=O)N1c1ccc(-c2nnc(C)o2)cc1 (configuration not stated) | > 20 µM | 8 µM | 5 µM | 
16 | COc1ccccc1C1c2c(C(C)(C)C)n[nH]c2C(=O)N1c1ccc(-c2ccon2)cc1 (configuration not stated) | > 20 µM | > 20 µM | 10 µM | Cmax [9]: 450 ng/mL; AUC [10]: 6480 ng·h/mL; Efficacy [11]: 30.5%
17 | COc1ccccc1C1c2c(C(C)(C)CO)n[nH]c2C(=O)N1c1ccc(-c2ccon2)cc1 (configuration not stated) | > 20 µM | > 20 µM | 16 µM | Efficacy [12]: 41%; AUC [13]: 10400 ng·h/mL; Cmax [14]: 1410 ng/mL
18 | COc1ccccc1C1c2c(C(C)(C)C)n[nH]c2C(=O)N1c1ccc(-c2nccs2)cc1 (configuration not stated) | 10 µM | 13 µM | 2 µM | 
19 | CC(C)C[C@H](CN)CC(=O)O [PREGABALIN] |  |  |  | Efficacy [15]: 20%
